Assay outcomes deposited in PubChem BioAssay by Broad Institute.
An excerpt weighted towards active compounds, which were near 0.44% of everything screened.
RAD54 inh: RAD54 (human) branch migration inhibition. Q92698. RAD54 Holliday junction branch migration, FAM/BHQ fluorescence. inhibition, % at 10.4 µM. hit rate 0.14% among 360,000. AID 602329;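 active means mean normalized replicate activity at least 40 and at least half of replicates scoring 40 or more; inconclusive means only one of the two criteria met; inactive means mean below 40 and under half of replicates reaching 40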;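 further: 0% = median of neutral control wells and 100% = median of positive control wells; inhibitors cause a drop in the FAM fluorescence signal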
Target sequence (Q92698 whole entry, looked up): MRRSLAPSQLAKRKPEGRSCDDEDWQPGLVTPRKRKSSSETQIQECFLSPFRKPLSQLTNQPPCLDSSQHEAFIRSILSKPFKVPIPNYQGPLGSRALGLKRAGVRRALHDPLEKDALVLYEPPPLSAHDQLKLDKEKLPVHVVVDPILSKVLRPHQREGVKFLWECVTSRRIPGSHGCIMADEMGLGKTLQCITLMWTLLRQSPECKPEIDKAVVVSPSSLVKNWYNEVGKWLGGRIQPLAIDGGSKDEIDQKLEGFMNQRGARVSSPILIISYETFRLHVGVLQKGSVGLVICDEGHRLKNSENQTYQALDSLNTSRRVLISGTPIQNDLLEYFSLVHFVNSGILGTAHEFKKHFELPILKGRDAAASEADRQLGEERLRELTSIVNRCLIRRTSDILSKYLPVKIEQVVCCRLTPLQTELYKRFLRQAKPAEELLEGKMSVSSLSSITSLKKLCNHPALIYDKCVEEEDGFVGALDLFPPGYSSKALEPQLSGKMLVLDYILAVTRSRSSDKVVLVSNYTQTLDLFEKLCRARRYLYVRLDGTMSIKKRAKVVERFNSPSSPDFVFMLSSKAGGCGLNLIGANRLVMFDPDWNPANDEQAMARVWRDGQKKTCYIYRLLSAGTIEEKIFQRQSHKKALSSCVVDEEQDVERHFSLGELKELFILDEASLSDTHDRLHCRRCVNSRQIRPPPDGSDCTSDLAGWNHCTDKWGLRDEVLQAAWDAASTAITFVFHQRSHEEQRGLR
FN deposition inh: fibronectin deposition inhibition. hit rate 0.086% among 350,000. inhibition, % at 12.6 µM. AH1F fibroblasts, Alexa488-fibronectin deposition fluorescence, overnight;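 active means mean inhibition across replicates of 30% or more, regardless of how many single replicates reach that level; inconclusive means mean under 30% yet at least half of replicates reach 30%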;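 further: positive control wells lacked labelled fibronectin entirely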
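Measured by – fluorescence 485/525 nm · System – AH1F fibroblast monolayer, labelled fibronectin deposition · Amount – 10000 cells per well · Buffer or medium – serum-reduced DMEM (2% serum) · Doses – single dose, pinned · Also added – fluorescent fibronectin at 24 nM final · Schedule – 1 h cell attachment, overnight exposure to compound and label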
PDI turbidity: inhibitors of human protein disulfide isomerase. P07237. PDI insulin aggregation turbidity, A650, 90 min. inhibition, % at 10 µM. hit rate 0.052% among 350,000. AID 588391;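 active means mean inhibition across replicates of 30% or more, whatever share of single replicates reach that level; inconclusive means mean inhibition below 30% while every single replicate reaches 30%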
PglD inh: blocks C. jejuni PglD acetyltransferase activity; purified PglD enzyme, DTNB colorimetric CoA detection; inhibition, % at 12.5 µM; hit rate 0.098% among 360,000; AID 602405; in the data active means inhibition above about 16%, passing the limit was not always enough; inconclusive means no clear call, values can overlap the other calls
ERp5 inh: inhibitors of human ERp5; Q15084; ERp5 insulin aggregation, absorbance 650 nm, 90 min; inhibition, % at 9.99 µM; hit rate 0.05% among 350,000; AID 651711;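 active means mean replicate inhibition above about 25%, with every replicate also reaching it, limit read from the data, passing the limit was not always enough; inconclusive means only one of those two criteria met; inactive means neither criterion met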
S100A4 inh HTS: blocks human S100A4 binding to myosin IIA peptide | P26447 | S100A4/TAMRA-MyoIIA peptide fluorescence polarization | inhibition, % at 10.7 µM | hit rate 0.14% among 360,000 | AID 652163;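 active means mean inhibition of at least 70% across replicates, with every replicate also reaching that level; inconclusive means mean inhibition reaches 70% but some replicates fall short; inactive means mean inhibition below 70%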
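Test system: S100A4 monomer protein. Medium: HEPES buffer with Ca2+, pH 7.2. Reagent: fluorescent myosin IIA peptide, 5 nM. Compound dosing: single-point compound testing. Timing: 5 min between mix addition and reading. Benchmarks: DMSO neutral and TFP positive wells.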
Rad54 DNA ctr: DNA binding artifact in Rad54 counter-screen; Acridine orange-DNA displacement, fluorescence polarization, 20 min; hit rate 8% among 460; shares compounds with RAD54 inh; AC50, µM (highest dose often 35 µM), for the others: at the top dose activity change, negative = DNA binding;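 active means signal drop giving an AC50 within twice the top valid tested concentration of each sample, actives reach about 35 µM in these data; inactive means activity opposite to expected, plus the rest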;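 further: polarization loss reports compound binding to salmon sperm DNA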
PglD confirm: confirmation of Campylobacter jejuni PglD acetyltransferase inhibitors | shares compounds with PglD inh | Purified C. jejuni PglD, DTNB absorbance 412 nm | inhibition, % at 20 µM | 320 tested, under 10 active | AID 743156;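 active means mean inhibition across replicates of at least 20% with every single replicate also at 20% or more; inconclusive means mean inhibition at least 20% but some replicate falls below 20%; inactive means mean inhibition under 20% and not all replicates reach it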;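 further: initial rate of CoA release by acetyl transfer from AcCoA to the UDP-4-amino sugar; 0% = median of neutral control wells and 100% = median of positive control wells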
Starred values were filed as active, the others as inactive; ? = inconclusive; . = no result given; + = active, no number; ! = not active in a repeat.

SMILES	RAD54 inh	FN deposition inh	PDI turbidity	PglD inh	ERp5 inh	S100A4 inh HTS	others
c1ccc(-c2ccncc2)cc1	-18	.	.	0	-7	99*
Cc1ccc(N2C(=O)NC(=O)/C(=C\c3cn(CC(=O)O)c4ccccc34)C2=O)cc1	-1	5	18	-6	0	?
C[C@]1(O)CCC2C3CC[C@H]4C[C@@H](OC(=O)[C@@H](N)CCCCN)CC[C@]4(C)C3CC[C@@]21C (stereo not given in full)	60*	-3	9	-4	-4	4
Nc1ccc(CCN2CCCC2)cc1	?	-4	-6	-16	1	-4	Rad54 DNA ctr=6%
CS(=O)(=O)N1C[C@@H]2C(c3ccccc3)[C@H](C1)N2CC1CC1 (stereo not given in full)	.	-15	.	.	.	.
CC(=O)NC1CC2CCCC(C1)N2 (stereo not given)	6	-2	7	27*	.	.	PglD confirm=-4
Oc1ccc(CCN2CCCCC2)cc1	-2	6	-6	-1	3	-68
C=CCn1c(O)c(C=NC2CCN(Cc3ccccc3)CC2)c(=O)[nH]c1=O	3	5	5	20*	-2	-3	PglD confirm=-7
CN1[C@@H]2CN(CC(F)(F)F)C[C@H]1C2c1ccc(Br)cc1 (stereo not given in full)	.	4	.	.	.	.
Cn1ncnc2c(=O)n(C)c(=O)nc1-2	72*	.	175*	-10	.	.	Rad54 DNA ctr=7%
CC[N+](C)(CC)CCCCOc1ccc2c(c1)C(=O)c1cc(OCCCC[N+](C)(CC)CC)ccc1-2	99*	-2	-4	-7	.	5
C=CCN1[C@@H]2CN(C(C)=O)C[C@H]1C2c1ccc(Br)cc1 (stereo not given in full)	.	4	.	.	.	.
Cc1cc(OCC(=O)NCc2ccc(S(N)(=O)=O)cc2)c2c3c(c(=O)oc2c1)CCC3	-1	-7	1	-4	28*	15
CCCN1CCc2cc(O)cc3c2[C@H]1Cc1ccc(O)c(O)c1-3	63*	-6	0	-4	2	4
O=C(O)C(O)(c1ccccc1)C1CCCC1 (stereo not given)	-8	33*	-5	2	.	.
COC(=O)[C@H]1C[C@@H]1[C@H](NP(=O)(c1ccccc1)c1ccccc1)c1ccccc1	10	-13	-1	0	1	-4
CC(C)NC(=O)N1C[C@@H]2C(c3ccc(Br)cc3)[C@H](C1)N2C (stereo not given in full)	.	1	.	.	.	.
CN1[C@@H]2CN(S(C)(=O)=O)C[C@H]1C2c1ccc(Br)cc1 (stereo not given in full)	.	-1	.	.	.	.
COC(=O)[C@]1(C)C[C@H]1[C@H](NP(=O)(c1ccccc1)c1ccccc1)c1ccccc1	-5	-24	2	-1	5	84*
Cc1cc(OCC(=O)NCc2ccncc2)c2c3c(c(=O)oc2c1)CCC3	2	-5	4	-8	4	-1
O=C(C1CC1)N1C[C@@H]2N[C@H](C1)[C@@H]2c1ccc(-c2ccncc2)cc1	.	11	.	.	-12	-2
COc1cccc2c1C(=O)c1c(O)c3c(c(O)c1C2=O)CC(O)(C(C)=NO)CC3OC1CC(N)C(O)C(C)O1 (stereo not given)	.	-1	?	.	-4	+
CC(=O)N1C[C@@H]2C(c3ccccc3)[C@H](C1)N2CC1CC1 (stereo not given in full)	.	3	.	.	.	.
CN1CCN(c2ccc(N)cc2)CC1	97*	.	-4	-7	.	.	Rad54 DNA ctr=-14%
Cc1c2ccncc2c(C)c2c1[nH]c1ccccc12	51*	-4	-5	5	.	19
SMILES	RAD54 inh	FN deposition inh	PDI turbidity	PglD inh	ERp5 inh	S100A4 inh HTS	others
CC=Cc1ccc2n(c1=O)C[C@@H]1[C@@H](CO)[C@H](C(=O)OC)[C@H]2N1CC1CCCC1 (mixture of isomers)	.	.	.	.	0	7
C#CCN(C)[C@H](C)Cc1ccccc1	-1	-5	-5	3	3	-1
O=C(O)[C@@H]1[C@@H](CO)[C@@H]2Cn3c(ccc(-c4ccncc4)c3=O)[C@H]1N2C(=O)C1CCC1	3	.	.	3	-5	14
CC(=O)NC1CC2CCC(C1)N2 (stereo not given)	5	-10	-8	5	.	.
CS(=O)(=O)N1C[C@@H]2N[C@H](C1)C2c1ccccc1 (stereo not given in full)	.	-4	.	.	.	.
Cc1nccc2c1[nH]c1ccccc12	?	-4	-7	-5	2	2	Rad54 DNA ctr=-8%
CCN1CCN(c2ccc(N)cc2)CC1	.	8	3	.	-7	20
C=CCN1[C@@H]2CN(CC(F)(F)F)C[C@H]1C2c1ccc(Br)cc1 (stereo not given in full)	.	-5	.	.	.	.
O=C(O)Cn1cc(/C=C2\C(=O)NC(=O)N(c3ccc(Br)cc3)C2=O)c2ccccc21	.	-5	-2	.	3	101*
COC(=O)C[C@]1(C(=O)OC)CN(C#N)N(c2ccc(Cl)cc2)C12c1ccccc1-c1ccccc12	-8	41*	14	-3	-4	1
C[C@H](CO)N1C[C@H](C)[C@@H](CN(C)C(=O)Oc2ccc3ccccc3c2)OCc2cn(nn2)CCCC1=O	10	4	-2	2	54*!	-2
c1ccc2c(c1)[nH]c1cnccc12	12	0	-19	0	8	-3
CS(=O)(=O)N1CC2NC(C1)C2c1ccc(Br)cc1 (stereo not given)	.	-13	.	.	.	.
OC[C@@H]1Nc2ccc(C#Cc3cccnc3)cc2[C@@H]2NCC[C@H]12	.	8	.	.	.	.
CCCC(C)C1C(C#N)=C(N)Oc2c1c(=O)oc1ccccc21 (stereo not given)	9	.	-1	24*	.	.	PglD confirm=-4
CC(Cc1ccccc1Sc1ccccc1O)N(C)C (stereo not given)	-3	.	38*	3	.	.
C[n+]1c(-c2ccccc2)c2cc(N)ccc2c2ccc(N)cc21	88*	21	-9	2	2	126*
C[C@H]1CN([C@@H](C)CO)C(=O)CCCn2cc(nn2)CO[C@H]1CN(C)C(=O)Oc1ccc2ccccc2c1	4	2	.	3	-2	1
CC1=C(O)C(=O)C=C2C1=CC=C1C2(C)CCC2(C)C3CC(C)(C(=O)O)CCC3(C)CCC12C (stereo not given)	.	.	63*	.	11	-3
